A selection: hits, their analogues and other compounds. The true share with any hit is near 2.3%.
Diaphorase inh = diaphorase inhibition or chemical oxidation counter-screen; diaphorase resazurin-to-resorufin fluorescence, NADH, 16 min; bacterial (C. kluyveri) enzyme, not human; 0.69% of 190,000 active; inhibition, % at 20 µM;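 active = primary screen inhibition at 20 µM above a set limit, cut at about 50% in these data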
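Test system: bacterial diaphorase enzyme (C. kluyveri); Quantity: 0.14 U/mL diaphorase, enzyme working solution; Times: reaction incubation of 16 min at room temperature; Measured by: fluorescence of resorufin formed from resazurin, Ex 544/Em 590 nm; Benchmarks: positive control minus NADH, DMSO neutral control.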
FLuc inh counter = Photinus pyralis luciferase inhibition counter-screen. P08659. ATPLite firefly luciferase biochemical luminescence, 10 min. inhibition, % at 10 µM. 1.5% of 200,000 active;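 active = inhibition above about 50% when tested at 10 µM, limit read from the data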
Target sequence (P08659 whole entry, looked up): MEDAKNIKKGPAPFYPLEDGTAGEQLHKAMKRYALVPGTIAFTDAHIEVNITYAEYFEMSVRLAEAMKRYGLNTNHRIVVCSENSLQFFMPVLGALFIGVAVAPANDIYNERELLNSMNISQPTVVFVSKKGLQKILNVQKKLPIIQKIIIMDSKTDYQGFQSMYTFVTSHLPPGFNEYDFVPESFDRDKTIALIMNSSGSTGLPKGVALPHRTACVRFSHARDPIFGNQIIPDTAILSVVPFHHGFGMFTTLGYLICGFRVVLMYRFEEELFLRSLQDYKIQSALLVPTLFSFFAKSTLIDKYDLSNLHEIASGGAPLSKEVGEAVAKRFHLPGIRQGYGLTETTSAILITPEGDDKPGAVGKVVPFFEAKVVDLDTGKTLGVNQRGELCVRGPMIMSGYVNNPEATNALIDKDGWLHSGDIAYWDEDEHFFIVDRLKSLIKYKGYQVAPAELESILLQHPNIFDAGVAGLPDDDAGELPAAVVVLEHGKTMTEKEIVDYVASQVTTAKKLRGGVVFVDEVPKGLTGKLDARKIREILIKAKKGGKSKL
FLuc act counter = firefly luciferase counter-screen for stimulation assays | P08659 | ATPlite luciferase biochemical, luminescence, 10 min; 0 = ATP-free wells, 1 = DMSO control | activation factor at 10 µM | 200,000 tested, under 10 active;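 active = luciferase activation factor, scaled between plate controls, of at least 2 with compound at 10 µM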
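test system = cell-free luciferase reagent | medium = PBS as buffer for the ATP substrate | dosing = test compounds dosed from 2 mM stocks in 100% DMSO | incubation = 10 min at ambient temperature | detection = luminescence measurement of luciferase light output | benchmarks = low control with PBS replacing ATP, high control enzyme plus ATP without compound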
G6PDH counter = inhibits Leuconostoc G6PDH, flagging false hits in G6PDH-based assays | 0.12% of 200,000 active | Purified L. mesenteroides G6PDH, diaphorase/resazurin coupled fluorescence, 45 min | inhibition, % at 5 µM; in the data active = inhibition above about 50%
Diaphorase act = counter-screen for diaphorase-based assays: diaphorase activators and chemical reducers. Diaphorase/resazurin coupled assay, resorufin fluorescence, 16 min; hits give high values; 1 = vehicle wells, 0 = NADH-free wells. activation factor at 20 µM. 0.005% of 190,000 active. AID 1229;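 active = diaphorase activity raised at least twofold by the compound at 20 µM; inactive = activation factor below 2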
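Test system: Clostridium kluyveri diaphorase, purified enzyme. Buffer or medium: 50 mM HEPES pH 7.4 buffer plus MgCl2 and Tween 20. Also added: 0.114 mM NADH and 0.1 mM resazurin, final amounts. Dosing: compound 20 µM once, DMSO 1%. Schedule: 16 min enzyme reaction, ambient temperature. Detection: fluorescence of resorufin, 544 nm excitation, 590 nm emission.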
Numbers stand for hits; . = inactive; / = not tested or not shown.

SMILES | Diaphorase inh | FLuc inh counter | FLuc act counter | G6PDH counter | Diaphorase act
CN(C)S(=O)(=O)c1ccc2nc(NC(=O)c3cccnc3)sc2c1 | . | 55 | . | . | .
COc1cccc2c(SCC(=O)N/N=C/c3ccccc3)cc(C)nc12 | . | . | . | . | .
COC(=O)[C@H](CCSC)NC(=O)NCc1ccc(S(N)(=O)=O)cc1 | . | . | . | . | .
Cc1cc(C)n2nc(C(=O)Nc3ccc4c(c3)CCC4)nc2n1 | . | 52 | . | . | .
OC(c1ccccc1)c1cccnc1 (configuration not stated) | . | . | . | . | .
Cc1cc(/C=C2/NC(=S)NC2=O)c(C)n1-c1cccnc1 | . | 71 | . | . | .
CC1SC(C)C(=O)N(CC(=O)NC2CCCCC2)C1=O (configuration not stated) | . | . | . | . | .
NC(=O)CC1Nc2cccc3cccc(c23)NC1=O (configuration not stated) | 56.4 | . | . | . | .
CN(CCC#N)C(=O)COC(=O)c1ccc(Cl)c(S(=O)(=O)N(C)c2ccccc2)c1 | . | . | . | . | .
O=C(Nc1ccc(-c2nc3cc(Cl)ccc3o2)cc1)C1CCCO1 (configuration not stated) | . | . | . | . | .
CC1CCc2cc(F)ccc2N1C(=O)CCl (configuration not stated) | . | . | . | . | .
Cn1cccc1/C=N/NC(=O)c1ccn[nH]1 | . | . | . | . | .
CCCC[n+]1ccn(-c2nc3ccccc3nc2[N-]S(=O)(=O)c2ccccc2)c1 | . | . | . | . | .
CC(C)[C@H](NC(=O)c1ccco1)C(=O)NC12CC3CC(CC(C3)C1)C2 | . | . | . | . | .
Cc1ccccc1/C=C1\CCCc2ccccc2C1=O | . | 61 | . | . | .
Cc1ccc(-c2noc(-c3cccs3)n2)cc1 | . | . | . | . | .
Cc1nn2cc(-c3ncc(C(F)(F)F)cc3Cl)cnc2c1Br | . | . | . | . | .
CCc1ccc(C(=O)COC(=O)[C@@H](NC(N)=O)[C@@H](C)CC)cc1 | . | 89 | . | . | .
CCOC(=O)c1c(C)nc2c(C)cccn12 | . | . | . | . | .
CCCC(=O)N1CCN(S(=O)(=O)c2cc(Cl)ccc2OC)CC1 | . | . | . | . | .
Cn1c(NCc2ccc(Cl)cc2)nc2ccccc21 | . | 51 | . | . | .
Fc1cccc(F)c1/C=C/c1ccc2ccccc2n1 | . | 81.8 | . | . | .
CC(N=Cc1cccc(O)c1O)c1ccccc1 (configuration not stated) | 51 | . | . | 52 | .
O=C1CC(NCCC2=CCCCC2)C(=O)N1c1cccc(Cl)c1Cl (configuration not stated) | . | . | . | . | .
CC(C)c1nc2oc3c(NCC4CCCO4)ncnc3c2c2c1COC(C)(C)C2 (configuration not stated) | 90 | . | . | . | .
SMILES | Diaphorase inh | FLuc inh counter | FLuc act counter | G6PDH counter | Diaphorase act
CC(=O)N(Cc1ccc(F)cc1)C1=C(NCCc2ccccc2)C(=O)c2ccccc2C1=O | . | . | . | 50 | .
Cc1cccc(/C(N)=N/OC(=O)C23CC4CC(CC(C4)C2)C3)c1 | . | 62 | . | . | .
COC(=O)c1ccc2nc(-c3cccc(N)c3)cn2c1 | . | 90 | . | . | .
O=C(NCc1ccccn1)c1cc(-c2ccc(-c3ccccc3)cc2)nc2ccccc12 | . | 88 | . | . | .
CCn1nc(C)c(Br)c1Nc1ccc(Br)cc1 | . | . | . | . | .
Cc1cc(C)c2nc3nc(C)c(C)cc3c(N)c2c1 | . | . | . | . | .
O=C(COc1ccccc1)NNc1nc2c(F)cc(F)cc2s1 | . | . | . | . | .
COc1ccc(OCC(=O)Nc2cccc(OC)c2)cc1 | . | . | . | . | .
CNC(=S)N/N=C/c1cccc(OCc2ccccc2F)c1 | . | 52 | . | . | .
CC(C)c1ccc(NC(=O)c2csnn2)cc1 | . | 68 | . | . | .
